From ChEMBL document CHEMBL1275547, “KHM-1, a novel plasmid-mediated metallo-beta-lactamase from a Citrobacter freundii clinical isolate” (2008)
Converted amounts (≈) assume the structure as drawn. The source made the active and inactive calls. The calls are words filed in the database; no cut-off is given here.

Assays:
Citrobacter freundii = test: Antibacterial activity against Citrobacter freundii KHM243 clinical isolate by microdilution method; type: functional
Escherichia coli [1] = test: Antibacterial activity against Escherichia coli JM109 harboring recombinant pKHM-1 by microdilution method; type: functional
Escherichia coli [2] = test: Antibacterial activity against Escherichia coli JM109 by microdilution method; type: functional
Outline: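 Microdilution β-lactam susceptibility in E. coli JM109, the host strain for recombinant plasmids such as the pHSG396-based blaKHM-1 clone.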

Escherichia coli [3] = test: Antibacterial activity against Escherichia coli K-12 W1895 by microdilution method; type: functional
Outline: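 Microdilution β-lactam MICs in E. coli K-12 W1895, the conjugation recipient. Transconjugants carrying the natural blaKHM-1 plasmid were selected on Penassay agar with rifampin (200 μg/ml) and moxalactam (16 μg/ml).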

Escherichia coli [4] = test: Antibacterial activity against Escherichia coli K-12 W1895 transconjugant harboring pCF243 by microdilution method; type: functional
Escherichia coli [5] = conditions: JM109
Escherichia coli [6] = conditions: JM109; remark: listed apart in the source
Escherichia coli [7] = test: Ratio of Kcat to Km for Escherichia coli JM109 harboring recombinant pKHM-1 Beta-lactamase KHM-1 assessed as compound hydrolysis by UV-visible spectrophotometry
Outline: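 KHM-1 was purified from E. coli JM109(pKHM-1) on HiTrap Q and Superdex 200 columns, with fractions tracked by 100 μM nitrocefin hydrolysis. Protein was measured by BCA. Hydrolysis was followed spectrophotometrically in 50 mM phosphate pH 7.0 at 25°C under initial-rate conditions. Km and kcat came from Lineweaver-Burk plots as means of three independent experiments, and kcat/Km was calculated from them.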

CCN1CCN(C(=O)N[C@@H](C(=O)N[C@]2(OC)C(=O)N3C(C(=O)O)=C(CSc4nnnn4C)CS[C@@H]32)[C@H](C)O)C(=O)C1=O [CEFBUPERAZONE]
MIC (Citrobacter freundii): 128 µg/mL (≈ 204 µM)
MIC (Escherichia coli [1]): 512 µg/mL
MIC (Escherichia coli [2]): 0.031 µg/mL (≈ 0.0494 µM)
MIC (Escherichia coli [3]): 0.063 µg/mL (≈ 0.1 µM)
MIC (Escherichia coli [4]): 256 µg/mL (≈ 408 µM)

CO/N=C(\C(=O)N[C@@H]1C(=O)N2C(C(=O)O)=C(COC(N)=O)CS[C@H]12)c1ccco1 [CEFUROXIME]
MIC (Citrobacter freundii): > 512 µg/mL
MIC (Escherichia coli [1]): > 512 µg/mL
MIC (Escherichia coli [2]): 8 µg/mL (≈ 18.9 µM)
MIC (Escherichia coli [3]): 2 µg/mL (≈ 4.71 µM)
MIC (Escherichia coli [4]): > 512 µg/mL

CO[C@@]1(NC(=O)CSC(F)F)C(=O)N2C(C(=O)O)=C(CSc3nnnn3CCO)CO[C@@H]21 [FLOMOXEF]
MIC (Citrobacter freundii): 64 µg/mL (≈ 129 µM)
MIC (Escherichia coli [1]): 128 µg/mL
MIC (Escherichia coli [2]): 0.031 µg/mL (≈ 0.0624 µM)
MIC (Escherichia coli [3]): 0.031 µg/mL (≈ 0.0624 µM)
MIC (Escherichia coli [4]): 256 µg/mL (≈ 516 µM)

CO/N=C(\C(=O)N[C@@H]1C(=O)N2C(C(=O)O)=C(COC(C)=O)CS[C@H]12)c1csc(N)n1 [CEFOTAXIME]
Km (Escherichia coli [5]): 13 µM
kcat (Escherichia coli [5]): 2180 s⁻¹
MIC (Citrobacter freundii): 64 µg/mL (≈ 141 µM)
MIC (Escherichia coli [1]): 128 µg/mL
MIC (Escherichia coli [2]): 0.004 µg/mL (≈ 0.00878 µM)
MIC (Escherichia coli [3]): 0.008 µg/mL (≈ 0.0176 µM)
MIC (Escherichia coli [4]): > 512 µg/mL

NC(=O)OC[C@@H]1[C@H](NC(=O)/C(=N\OCC(=O)O)c2csc(N)n2)C(=O)N1S(=O)(=O)O [CARUMONAM]
MIC (Citrobacter freundii): 0.25 µg/mL (≈ 0.536 µM)
MIC (Escherichia coli [1]): 0.063 µg/mL
MIC (Escherichia coli [2]): 0.031 µg/mL (≈ 0.0665 µM)
MIC (Escherichia coli [3]): 0.031 µg/mL (≈ 0.0665 µM)
MIC (Escherichia coli [4]): 0.125 µg/mL (≈ 0.268 µM)

C[C@H]1[C@H](NC(=O)/C(=N\OC(C)(C)C(=O)O)c2csc(N)n2)C(=O)N1S(=O)(=O)O [AZTREONAM]
MIC (Escherichia coli [1]): 0.063 µg/mL
MIC (Escherichia coli [3]): 0.031 µg/mL (≈ 0.0712 µM)
Km (Escherichia coli [6]): inactive
kcat (Escherichia coli [6]): inactive
MIC (Escherichia coli [4]): 0.063 µg/mL (≈ 0.145 µM)

CC(C)(O/N=C(\C(=O)N[C@@H]1C(=O)N2C(C(=O)[O-])=C(C[n+]3ccccc3)CS[C@H]12)c1csc(N)n1)C(=O)O [CEFTAZIDIME]
Km (Escherichia coli [5]): 8 µM
kcat (Escherichia coli [5]): 118 s⁻¹
MIC (Citrobacter freundii): > 512 µg/mL
kcat/Km (Escherichia coli [7]): 1.5 ×10⁷ /M/s
MIC (Escherichia coli [1]): > 512 µg/mL
MIC (Escherichia coli [2]): 0.063 µg/mL (≈ 0.115 µM)
MIC (Escherichia coli [3]): 0.125 µg/mL (≈ 0.229 µM)
MIC (Escherichia coli [4]): > 512 µg/mL

C[C@@H](O)[C@H]1C(=O)N2C(C(=O)O)=C(SCCNC=N)C[C@H]12 [IMIPENEM ANHYDROUS]
MIC (Citrobacter freundii): 2 µg/mL (≈ 6.68 µM)
kcat/Km (Escherichia coli [7]): 5.6 ×10⁴ /M/s
MIC (Escherichia coli [3]): 0.063 µg/mL (≈ 0.21 µM)
MIC (Escherichia coli [4]): 4 µg/mL (≈ 13.4 µM)

CC1(C)S[C@@H]2[C@H](NC(=O)Cc3ccccc3)C(=O)N2[C@H]1C(=O)O
Km (Escherichia coli [5]): 1340 µM
kcat (Escherichia coli [5]): 23 s⁻¹
kcat/Km (Escherichia coli [7]): 1.7 ×10⁴ /M/s

C[C@@H](O)[C@H]1C(=O)N2C(C(=O)O)=C(S[C@@H]3CN[C@H](C(=O)N(C)C)C3)[C@H](C)[C@H]12 [MEROPENEM]
Km (Escherichia coli [5]): 12 µM
kcat (Escherichia coli [5]): 0.4 s⁻¹
MIC (Citrobacter freundii): 4 µg/mL (≈ 10.4 µM)
kcat/Km (Escherichia coli [7]): 3.3 ×10⁴ /M/s
MIC (Escherichia coli [1]): 4 µg/mL
MIC (Escherichia coli [2]): 0.004 µg/mL (≈ 0.0104 µM)
MIC (Escherichia coli [3]): 0.004 µg/mL (≈ 0.0104 µM)
MIC (Escherichia coli [4]): 4 µg/mL (≈ 10.4 µM)
